Reference: publication PMC2828495 (Bioorganic & medicinal chemistry, 2010)

Assays:
EcN68 SecA = EcN68 SecA (Escherichia coli, UniProt P10408); experiment: EcN68 SecA ATPase inhibition; assay type: biochemical, E. coli
[1] = system: wild type E. coli strain MC4100; experiment: Antimicrobial test; assay type: cell-based; conditions: Figure 8
leaky mutant NR698 = experiment: Antimicrobial test; assay type: cell-based, E. coli; conditions: Figure 8
In short: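 E. coli NR698 (MC4100 imp4213), a strain with increased outer-membrane permeability. Log-phase cells at OD600 ~0.5 to 1.0 were diluted to OD600 0.05 and test compound (dissolved in DMSO) was added. Cultures containing 5% DMSO final were shaken at 37 °C, 1050 rpm, for 10 to 12 h. MIC was then determined.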

EcSecA = EcSecA (Escherichia coli, UniProt P10408); experiment: Whole EcSecA ATPase inhibition; assay type: biochemical, E. coli
In short: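 Full-length E. coli SecA was over-expressed from pT7-SecA and purified. Each reaction held 5 µg SecA, 2 mM ATP, 50 mM Tris-HCl pH 7.6, 20 mM KCl, 20 mM NH4Cl, 1 mM DTT, 2 mM Mg(OAc)2 and 10% DMSO, run at 40 °C for 40 min. Malachite green, then 34% citric acid, was added; after 40 min at room temperature A660 gave Pi. Activity was expressed as % of no-compound control, at least in triplicate, with IC50 from inhibition curves.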

[2] = Solubility observation in the inhibition assay; assay type: physicochemical; conditions: when approaching 100 µM

EcN68 SecA, sequence (P10408 1-610): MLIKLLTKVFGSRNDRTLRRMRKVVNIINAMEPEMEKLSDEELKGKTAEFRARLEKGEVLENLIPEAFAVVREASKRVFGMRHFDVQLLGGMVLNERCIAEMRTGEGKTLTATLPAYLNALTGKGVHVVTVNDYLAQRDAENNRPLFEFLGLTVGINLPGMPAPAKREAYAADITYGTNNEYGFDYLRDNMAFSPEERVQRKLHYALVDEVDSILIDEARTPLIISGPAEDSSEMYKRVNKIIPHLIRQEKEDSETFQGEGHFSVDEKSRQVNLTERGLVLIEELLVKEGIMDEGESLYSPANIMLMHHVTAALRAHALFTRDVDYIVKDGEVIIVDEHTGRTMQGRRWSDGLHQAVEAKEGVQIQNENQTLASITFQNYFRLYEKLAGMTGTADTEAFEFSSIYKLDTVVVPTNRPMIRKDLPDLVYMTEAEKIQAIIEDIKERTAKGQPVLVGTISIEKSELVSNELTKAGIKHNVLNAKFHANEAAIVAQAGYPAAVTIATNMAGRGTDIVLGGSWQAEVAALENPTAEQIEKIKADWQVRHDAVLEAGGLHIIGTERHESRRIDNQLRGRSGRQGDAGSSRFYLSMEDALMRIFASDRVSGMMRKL
EcSecA, sequence (P10408 whole entry): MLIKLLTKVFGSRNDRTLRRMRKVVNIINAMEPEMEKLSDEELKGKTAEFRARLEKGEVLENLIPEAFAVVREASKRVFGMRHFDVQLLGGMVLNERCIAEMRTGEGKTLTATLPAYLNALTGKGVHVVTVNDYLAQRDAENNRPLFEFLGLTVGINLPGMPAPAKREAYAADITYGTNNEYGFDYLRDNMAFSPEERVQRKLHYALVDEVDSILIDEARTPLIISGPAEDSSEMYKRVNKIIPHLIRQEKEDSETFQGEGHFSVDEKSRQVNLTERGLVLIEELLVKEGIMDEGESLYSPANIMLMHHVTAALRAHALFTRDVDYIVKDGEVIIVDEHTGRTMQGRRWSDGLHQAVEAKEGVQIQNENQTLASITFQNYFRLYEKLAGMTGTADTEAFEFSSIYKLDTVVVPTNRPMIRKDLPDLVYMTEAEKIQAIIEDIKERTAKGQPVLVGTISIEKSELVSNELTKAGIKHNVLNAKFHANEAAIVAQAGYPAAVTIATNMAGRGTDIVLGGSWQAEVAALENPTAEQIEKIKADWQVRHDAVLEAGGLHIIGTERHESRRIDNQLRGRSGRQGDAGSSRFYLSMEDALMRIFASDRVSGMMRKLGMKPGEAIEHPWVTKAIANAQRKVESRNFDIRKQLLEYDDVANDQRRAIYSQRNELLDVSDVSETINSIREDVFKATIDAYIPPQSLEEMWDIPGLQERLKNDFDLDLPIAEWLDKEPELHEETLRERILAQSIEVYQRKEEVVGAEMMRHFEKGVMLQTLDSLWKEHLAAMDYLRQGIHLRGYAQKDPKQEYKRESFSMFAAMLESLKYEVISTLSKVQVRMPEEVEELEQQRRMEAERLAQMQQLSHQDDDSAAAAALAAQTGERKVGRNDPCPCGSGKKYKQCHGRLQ

SMILES | fold more potent than the hit compound(s) (EcN68 SecA) [fold] | antimicrobial activity (MIC) against MC4100 [1] | IC50 (EcN68 SecA) [nM] | antimicrobial activity (MIC) against NR698 (leaky mutant NR698) | IC50 (EcSecA) [µM] | solubility [2]
N#Cc1c(-c2ccc(Br)cc2)nc(SCc2ccc(CSC3=NC(=O)C(C#N)C(c4ccc(Br)cc4)=N3)cc2)[nH]c1=O (stereo not drawn) [16g, 2,2'-(α,α’-Xylene)bis(sulfanediyl)bis-(6-(4-bromophenyl)-5-cyano-4-oxopyrimidine)] | 50 | – | – | – | – | –
N#Cc1c(-c2ccc(-c3ccccc3)cc2)nc(SCc2ccc(CSC3=NC(=O)C(C#N)C(c4ccc(-c5ccccc5)cc4)=N3)cc2)[nH]c1=O (stereo not drawn) [16h, 2,2'-(α,α’-Xylene)bis(sulfanediyl)bis-(6-(biphenyl-4-yl)-5-cyano-4-oxopyrimidine)] | 50 | neither 17h nor 16h exhibited inhibition effects | 2000 | did not exhibit significantly antimicrobial activities | – | –
N#Cc1c(-c2ccc(-c3ccccc3)cc2)nc(SCc2ccccc2)[nH]c1=O [17h, S-Benzyl-5-cyano-6-(biphenyl-4-yl)-2-thiouracil] | – | neither 17h nor 16h exhibited inhibition effects | – | most potent inhibition effects | 60 | –
Cc1onc(-c2c(F)cccc2Cl)c1C(=O)Nc1ccc(Sc2ccccc2)nc1Sc1ccccc1 [compound 1] | – | – | – | – | – | started having solubility problems when approaching 100 µM
